What was measured:
Type in all cases: functional
[1] = test system: NCI-H460; test: Anticancer activity against human NCI-H460 cells assessed as cell growth at 100 uM after 48 hrs by sulforhodamine B assay; settings: NCI-H460, 48 h, read-out: Activity
[2] = test system: MCF7; test: Anticancer activity against human MCF7 cells assessed as cell growth at 100 uM after 48 hrs by sulforhodamine B assay; settings: MCF7, 48 h, read-out: Activity
[3] = test system: K562; test: Growth inhibition of human K562 cells after 48 hrs by sulforhodamine B assay; settings: K562, 48 h; for TGI: read-out: pTGI (converted)
Outline: (§1)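 NCI 60-human-tumor-cell-line panel, with compounds tested over a 5-log dose range. Values are taken from dose-response curves as log10 molar concentrations: GI50 is 50% net growth inhibition, TGI is total growth inhibition, and LC50 is 50% net cell death.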

[4] = test system: A549; test: Growth inhibition of human A549 cells after 48 hrs by sulforhodamine B assay; settings: A549, 48 h; for TGI: read-out: pTGI (converted); outline: as §1
[5] = test system: NCI-H322M; test: Growth inhibition of human NCI-H322M cells after 48 hrs by sulforhodamine B assay; settings: for TGI: read-out: pTGI (converted); outline: as §1
[6] = test system: NCI-H522; test: Growth inhibition of human NCI-H522 cells after 48 hrs by sulforhodamine B assay; settings: NCI-H522, 48 h; for TGI: read-out: pTGI (converted); outline: as §1
[7] = test system: COLO 205; test: Growth inhibition of human COLO205 cells after 48 hrs by sulforhodamine B assay; settings: COLO 205, 48 h; for TGI: read-out: pTGI (converted); outline: as §1
[8] = test system: SW-620; test: Growth inhibition of human SW620 cells after 48 hrs by sulforhodamine B assay; settings: SW-620, 48 h; for CC50: read-out: pLC50 (the source's name) (converted); for TGI: read-out: pTGI (converted)
Outline: (§2)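 Run in the NCI 60-human-tumour-cell-line panel, tested over a 5-log dose range. Dose–response curves gave three values per cell line, each as a log10 molar concentration: GI50 (50% inhibition of net cell growth), TGI (total inhibition of net growth) and LC50 (50% net cell death). The mean graph midpoint is the arithmetic mean over all lines, with insensitive lines entered at the highest concentration tested.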

[9] = test system: SF-268; test: Growth inhibition of human SF268 cells after 48 hrs by sulforhodamine B assay; settings: SF-268, 48 h; for TGI: read-out: pTGI (converted); outline: as §1
[10] = test system: SF-295; test: Growth inhibition of human SF295 cells after 48 hrs by sulforhodamine B assay; settings: SF-295, 48 h; for TGI: read-out: pTGI (converted); outline: as §1
[11] = test system: U-251; test: Growth inhibition of human U251 cells after 48 hrs by sulforhodamine B assay; settings: U-251, 48 h; for TGI: read-out: pTGI (converted); outline: as §2
[12] = test system: LOX IMVI; test: Growth inhibition of human LOXIMVI cells after 48 hrs by sulforhodamine B assay; settings: for TGI: read-out: pTGI (converted); outline: as §1
[13] = test system: M14; test: Growth inhibition of human M14 cells after 48 hrs by sulforhodamine B assay; settings: M14, 48 h; for CC50: read-out: pLC50 (the source's name) (converted); for TGI: read-out: pTGI (converted); outline: as §1
[14] = test system: SK-MEL-28; test: Growth inhibition of human SK-MEL-28 cells after 48 hrs by sulforhodamine B assay; settings: SK-MEL-28, 48 h; for CC50: read-out: pLC50 (the source's name) (converted); for TGI: read-out: pTGI (converted); outline: as §1
[15] = test system: SK-MEL-5; test: Growth inhibition of human SK-MEL-5 cells after 48 hrs by sulforhodamine B assay; settings: SK-MEL-5, 48 h; for CC50: read-out: pLC50 (the source's name) (converted); for TGI: read-out: pTGI (converted); outline: as §1
[16] = test system: IGROV-1; test: Growth inhibition of human IGROV1 cells after 48 hrs by sulforhodamine B assay; settings: IGROV-1, 48 h; for CC50: read-out: pLC50 (the source's name) (converted); for TGI: read-out: pTGI (converted); outline: as §1
[17] = test system: OVCAR-4; test: Growth inhibition of human OVCAR4 cells after 48 hrs by sulforhodamine B assay; settings: OVCAR-4, 48 h; outline: as §1
[18] = test system: OVCAR-5; test: Growth inhibition of human OVCAR5 cells after 48 hrs by sulforhodamine B assay; settings: OVCAR-5, 48 h; for CC50: read-out: pLC50 (the source's name) (converted); for TGI: read-out: pTGI (converted); outline: as §1
[19] = test system: OVCAR-8; test: Growth inhibition of human OVCAR8 cells after 48 hrs by sulforhodamine B assay; settings: OVCAR-8, 48 h; for CC50: read-out: pLC50 (the source's name) (converted); for TGI: read-out: pTGI (converted); outline: as §1
[20] = test system: 786-0; test: Growth inhibition of human 786-0 cells after 48 hrs by sulforhodamine B assay; settings: 786-0, 48 h; for CC50: read-out: pLC50 (the source's name) (converted); for TGI: read-out: pTGI (converted); outline: as §1
[21] = test system: CAKI-1; test: Growth inhibition of human Caki1 cells after 48 hrs by sulforhodamine B assay; settings: CAKI-1, 48 h; for CC50: read-out: pLC50 (the source's name) (converted); for TGI: read-out: pTGI (converted); outline: as §1
[22] = test system: RXF 393; test: Growth inhibition of human RXF393 cells after 48 hrs by sulforhodamine B assay; settings: RXF 393, 48 h; for CC50: read-out: pLC50 (the source's name) (converted); for TGI: read-out: pTGI (converted); outline: as §1
[23] = test system: TK-10; test: Growth inhibition of human TK10 cells after 48 hrs by sulforhodamine B assay; settings: TK-10, 48 h; for CC50: read-out: pLC50 (the source's name) (converted); for TGI: read-out: pTGI (converted); outline: as §2
[24] = test system: PC-3; test: Growth inhibition of human PC3 cells after 48 hrs by sulforhodamine B assay; settings: PC-3, 48 h; for CC50: read-out: pLC50 (the source's name) (converted); for TGI: read-out: pTGI (converted); outline: as §1
[25] = test system: DU-145; test: Growth inhibition of human DU145 cells after 48 hrs by sulforhodamine B assay; settings: DU-145, 48 h; for CC50: read-out: pLC50 (the source's name) (converted); for TGI: read-out: pTGI (converted); outline: as §1
[26] = test system: NCI/ADR-RES; test: Growth inhibition of human NCI/ADR-RES cells after 48 hrs by sulforhodamine B assay; settings: for CC50: read-out: pLC50 (the source's name) (converted); for TGI: read-out: pTGI (converted); outline: as §1
[27] = test system: MDA-MB-231; test: Growth inhibition of human MDA-MB-231 cells after 48 hrs by sulforhodamine B assay; settings: MDA-MB-231, 48 h; for CC50: read-out: pLC50 (the source's name) (converted); for TGI: read-out: pTGI (converted); outline: as §1
[28] = Growth inhibition of human Hs 578T cells after 48 hrs by sulforhodamine B assay; settings: for CC50: read-out: pLC50 (the source's name) (converted); for TGI: read-out: pTGI (converted); outline: as §1
[29] = test system: MDA-MB-435; test: Growth inhibition of human MDA-MB-435 cells after 48 hrs by sulforhodamine B assay; settings: MDA-MB-435, 48 h; for CC50: read-out: pLC50 (the source's name) (converted); for TGI: read-out: pTGI (converted); outline: as §1
[30] = test system: HCT-116; test: Growth inhibition of human HCT116 cells after 48 hrs by sulforhodamine B assay; settings: HCT-116, 48 h; outline: as §1

## COc1ccc(CNc2nc3cc(N)cc(N)c3nc2-c2ccccc2)cc1OC
[1]
  growth at 100 µM: 3%
[2]
  growth at 100 µM: 0%
[3]
  GI50: 6.03 µM
  LC50: > 100 µM
  TGI: > 100 µM
[4]
  GI50: 20.9 µM
  LC50: > 100 µM
  TGI: 50.1 µM
[5]
  GI50: 22.9 µM
  LC50: 100 µM
  TGI: 47.9 µM
[6]
  GI50: 2.69 µM
  LC50: 63.1 µM
  TGI: 6.31 µM
[7]
  GI50: 7.94 µM
  LC50 (50% net cell kill): > 100 µM
  TGI: > 100 µM
[8]
  GI50: 5.25 µM
  CC50: > 100 µM
  TGI: > 100 µM
[9]
  GI50: 14.8 µM
  LC50: > 100 µM
  TGI: 60.3 µM
[10]
  GI50: 13.2 µM
  LC50 (50% net cell kill): 58.9 µM
  TGI: 28.2 µM
[11]
  GI50: 17 µM
  LC50 (50% net cell kill): 89.1 µM
  TGI: 38.9 µM
[12]
  GI50: 3.09 µM
  LC50: > 100 µM
  TGI: 14.1 µM
[13]
  GI50: 4.27 µM
  CC50: 33.9 µM
  TGI: 7.76 µM
[14]
  GI50: 13.5 µM
  CC50: 67.6 µM
  TGI: 30.2 µM
[15]
  GI50: 10 µM
  CC50: 77.6 µM
  TGI: 27.5 µM
[16]
  GI50: 11.5 µM
  CC50: > 100 µM
  TGI: 40.7 µM
[17]
  GI50: 2.69 µM
[17]; read-out: pLC50 (the source's name) (converted)
  CC50: 52.5 µM
[17]; read-out: pTGI (converted)
  TGI: 7.41 µM
[18]
  GI50: 20.9 µM
  CC50: 81.3 µM
  TGI: 41.7 µM
[19]
  GI50: 6.76 µM
  CC50: > 100 µM
  TGI: 33.9 µM
[20]
  GI50: 15.5 µM
  CC50: 75.9 µM
  TGI: 34.7 µM
[21]
  GI50: 11.2 µM
  CC50: 53.7 µM
  TGI: 24.5 µM
[22]
  GI50: 19.1 µM
  CC50: > 100 µM
  TGI: > 100 µM
[23]
  GI50: 16.6 µM
  CC50: 64.6 µM
  TGI: 32.4 µM
[24]
  GI50: 8.32 µM
  CC50: 83.2 µM
  TGI: 27.5 µM
[25]
  GI50: 0.46 µM
  CC50: > 100 µM
  TGI: 87.1 µM
[26]
  GI50: 17.8 µM
  CC50: > 100 µM
  TGI: 66.1 µM
[27]
  GI50: 11.2 µM
  CC50: 79.4 µM
  TGI: 29.5 µM
[28]
  GI50: 33.9 µM
  CC50: > 100 µM
  TGI: > 100 µM
[29]
  GI50: 1.95 µM
  CC50: 8.51 µM
  TGI: 4.07 µM

## COc1cc(CNc2nc3cc(N)cc(N)c3nc2-c2ccccc2)cc(OC)c1OC
[1]
  growth at 100 µM: 7%
[2]
  growth at 100 µM: 0%
[3]
  GI50: 1.78 µM
  LC50: > 50.1 µM
  TGI: > 50.1 µM
[4]
  GI50: 4.27 µM
  LC50: > 50.1 µM
  TGI: 33.1 µM
[5]
  GI50: 3.02 µM
  LC50: > 50.1 µM
  TGI: 15.8 µM
[6]
  GI50: > 50.1 µM
  LC50: > 50.1 µM
  TGI: > 50.1 µM
[7]
  GI50: 3.8 µM
  LC50 (50% net cell kill): > 50.1 µM
  TGI: > 50.1 µM
[30]
  GI50: 9.77 µM
  LC50 (concentration causing 50% net cell death): 37.2 µM
[30]; read-out: pTGI (converted)
  TGI: 19.1 µM
[8]
  GI50: 1.55 µM
  CC50: > 50.1 µM
  TGI: 4.47 µM
[9]
  GI50: 2.95 µM
  LC50: 49 µM
  TGI: 14.1 µM
[10]
  GI50: 1.66 µM
  LC50 (50% net cell kill): 37.2 µM
  TGI: 5.62 µM
[11]
  GI50: 1.74 µM
  LC50 (50% net cell kill): 30.2 µM
  TGI: 6.31 µM
[12]
  GI50: 3.16 µM
  LC50: 26.3 µM
  TGI: 10.5 µM
[13]
  GI50: 9.55 µM
  CC50: 34.7 µM
  TGI: 18.2 µM
[14]
  GI50: 8.51 µM
  CC50: 36.3 µM
  TGI: 17.8 µM
[15]
  GI50: 0.724 µM
  CC50: 29.5 µM
  TGI: 7.76 µM
[16]
  GI50: 9.12 µM
  CC50: > 50.1 µM
  TGI: > 50.1 µM
[18]
  GI50: 21.4 µM
  CC50: > 50.1 µM
  TGI: > 50.1 µM
[19]
  GI50: 6.92 µM
  CC50: 31.6 µM
  TGI: 14.8 µM
[20]
  GI50: 15.5 µM
  CC50: > 50.1 µM
  TGI: > 50.1 µM
[21]
  GI50: 1.91 µM
  CC50: 31.6 µM
  TGI: 8.71 µM
[22]
  GI50: 7.41 µM
  CC50: > 50.1 µM
  TGI: 20 µM
[23]
  GI50: 6.31 µM
  CC50: > 50.1 µM
  TGI: 17.8 µM
[24]
  GI50: 2.19 µM
  CC50: > 50.1 µM
  TGI: > 50.1 µM
[25]
  GI50: 5.25 µM
  CC50: > 50.1 µM
  TGI: 20 µM
[26]
  GI50: 10.2 µM
  CC50: 46.8 µM
  TGI: 21.9 µM
[27]
  GI50: 7.24 µM
  CC50: 31.6 µM
  TGI: 15.1 µM
[28]
  GI50: 3.02 µM
  CC50: > 50.1 µM
  TGI: 33.1 µM
[29]
  GI50: 0.229 µM
  CC50: 2.88 µM
  TGI: 0.912 µM
